Laboratory results reported in ChEMBL document CHEMBL3627680, “An unprecedented dual antagonist and agonist of human Transglutaminase 2” (Bioorg Med Chem Lett, 2015).
Residue numbers refer to the chain shown, from its start. Values belong to the molecule of their own block, whether it stands above or below them. Calls of active or inactive are those of the source. No cut-off for these calls is given here.

Assays:
[1] = target: T1, Protein-glutamine gamma-glutamyltransferase (Homo sapiens) (UniProt P21980); test: Activation of extracellular TG2 transamidating activity in human WI38 cells assessed as incorporation of 5-BP into fibronectin at 1 uM preincubated for 30 mins followed by 5-BP addition measured after 3 hrs by DAPI staining-based confocal fluorescence microscopic analysis; format: cell-based; details: WI-38
T1 sequence (whole entry): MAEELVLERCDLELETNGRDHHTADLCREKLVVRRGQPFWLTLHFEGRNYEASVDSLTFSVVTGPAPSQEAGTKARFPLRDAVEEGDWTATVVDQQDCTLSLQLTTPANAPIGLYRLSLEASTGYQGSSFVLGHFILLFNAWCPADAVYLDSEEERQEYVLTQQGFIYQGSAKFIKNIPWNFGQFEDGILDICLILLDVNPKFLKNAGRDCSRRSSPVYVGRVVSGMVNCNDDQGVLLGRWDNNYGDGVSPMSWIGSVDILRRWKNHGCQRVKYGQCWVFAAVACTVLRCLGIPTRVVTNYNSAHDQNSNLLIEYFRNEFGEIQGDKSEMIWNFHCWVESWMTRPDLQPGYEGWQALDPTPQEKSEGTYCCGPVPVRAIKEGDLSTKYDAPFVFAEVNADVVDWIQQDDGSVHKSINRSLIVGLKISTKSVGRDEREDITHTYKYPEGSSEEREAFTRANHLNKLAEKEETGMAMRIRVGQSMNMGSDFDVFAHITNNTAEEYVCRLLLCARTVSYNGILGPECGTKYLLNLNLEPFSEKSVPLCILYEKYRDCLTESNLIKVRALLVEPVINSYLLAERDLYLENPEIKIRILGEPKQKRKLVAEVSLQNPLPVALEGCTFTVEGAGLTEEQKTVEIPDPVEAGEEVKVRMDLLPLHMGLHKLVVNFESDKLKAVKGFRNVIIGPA
Procedure, shortened: (§1)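 WI-38 fibroblasts grown to confluence, pre-incubated 30 min with vehicle (1% DMSO) or compound, then incubated with 200 μM 5-(biotinamido)-pentylamine for 3 h. Cells fixed and stained to image 5-BP incorporation into extracellular matrix proteins as a measure of TG2 transamidation. Five images sampled per well.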

[2] = target: T1, Protein-glutamine gamma-glutamyltransferase (Homo sapiens); test: Activation of extracellular TG2 transamidating activity in human WI38 cells assessed as incorporation of 5-BP into fibronectin at 10 uM preincubated for 30 mins followed by 5-BP addition measured after 3 hrs by DAPI staining-based confocal fluorescence microscopic analysis; format: cell-based; details: WI-38; procedure, shortened: as §1
[3] = target: T2, Protein-glutamine gamma-glutamyltransferase (Homo sapiens, UniProt P21980); test: Non-competitive inhibition of recombinant human TG2 V224 mutant deamidation activity using Cbz-Gln-Gly as substrate preincubated for 30 mins followed by substrate addition by GDH-coupled assay in presence of 5 mM Ca2+
Procedure, shortened: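 V224 TG2 (0.5 μM) deamidation by GDH-coupled assay at 5 mM Ca2+. Rates measured across substrate concentrations at several inhibitor levels. Mode and Ki derived by Michaelis-Menten and Lineweaver-Burk analysis.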

[4] = target: T2, Protein-glutamine gamma-glutamyltransferase; test: Competitive inhibition of recombinant human TG2 V224 mutant deamidation activity using Cbz-Gln-Gly as substrate preincubated for 30 mins followed by substrate addition by Lineweaver-Burk plot analysis in presence of 5 mM Ca2+
Procedure, shortened: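 Deamidation of Cbz-Gln-Gly by the V224 allele of human TG2 (0.5 μM) was read by a GDH-coupled assay at 5 mM Ca2+. Michaelis-Menten data were collected at several inhibitor levels, and Ki was derived from Lineweaver-Burk analysis.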

[5] = system: Protein-glutamine gamma-glutamyltransferase (Homo sapiens), P21980 [UNDEFINED MUTATION]; test: Effect on open state of recombinant human TG2 V224 mutant at 500 uM after 1 hr by native PAGE analysis in presence of 1 mM MgCl2
[6] = system: Protein-glutamine gamma-glutamyltransferase (Homo sapiens), P21980 [UNDEFINED MUTATION]; test: Effect on closed state of recombinant human TG2 V224 mutant at 500 uM after 1 hr by native PAGE analysis in presence of 1 mM MgCl2
[7] = system: Protein-glutamine gamma-glutamyltransferase (Homo sapiens), P21980 [UNDEFINED MUTATION]; test: Activation of recombinant human TG2 V224 mutant deamidation activity using Cbz-Gln-Gly as substrate preincubated for 30 mins followed by substrate addition by GDH-coupled assay in presence of 0.5 to 0.7 mM Ca2+
[8] = system: Protein-glutamine gamma-glutamyltransferase (Homo sapiens), P21980 [UNDEFINED MUTATION]; test: Activation of recombinant human TG2 V224 mutant deamidation activity using Cbz-Gln-Gly as substrate at 15 uM preincubated for 30 mins followed by substrate addition by GDH-coupled assay in presence of 0.6 mM Ca2+
[9] = system: Protein-glutamine gamma-glutamyltransferase (Homo sapiens), P21980 [UNDEFINED MUTATION]; test: Activation of recombinant human TG2 V224 mutant transamidating activity assessed as 5-BP incorporation into immobilized N-N-dimethylcasein at 15 uM preincubated for 30 mins followed by 5-BP addition measured after 1 hr by streptavidin-based microtiter plate assay in presence of 0.6 mM Ca2+/100 uM GMP-PNP
Procedure, shortened: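 Transamidation microtiter assay: 5-BP incorporated into immobilized N,N-dimethylcasein by V224 TG2 at 0.6 mM Ca2+ plus 100 μM GMP-PNP, with incorporated biotin quantified with streptavidin.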

[10] = system: Protein-glutamine gamma-glutamyltransferase (Homo sapiens), P21980 [UNDEFINED MUTATION]; test: Effect on open state of recombinant human TG2 V224 mutant at 100 uM after 1 hr by native PAGE analysis
[11] = system: Protein-glutamine gamma-glutamyltransferase (Homo sapiens), P21980 [UNDEFINED MUTATION]; test: Effect on closed state of recombinant human TG2 V224 mutant at 100 uM after 1 hr by native PAGE analysis
[12] = system: T3, Protein-glutamine gamma-glutamyltransferase (Homo sapiens), P21980 [R580A]; test: Inhibition of recombinant human TG2 R580A mutant deamidation activity using Cbz-Gln-Gly as substrate at 10 uM preincubated for 30 mins followed by substrate addition by GDH-coupled assay in presence of 3 mM Ca2+
T3 sequence (whole entry): T1 sequence (whole entry) with R580A
Procedure, shortened: (§2)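 GDH-coupled deamidation assay comparing wild-type and R580A TG2 at 0.5 μM enzyme and 3 mM Ca2+, with and without GMP-PNP.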

[13] = system: T3, Protein-glutamine gamma-glutamyltransferase (Homo sapiens), P21980 [R580A]; test: Activation of recombinant human TG2 R580A mutant deamidation activity using Cbz-Gln-Gly as substrate at 10 uM preincubated for 30 mins followed by substrate addition by GDH-coupled assay in presence of 3 mM Ca2+/500 uM GMP-PNP; procedure, shortened: as §2
[14] = target: T1, Protein-glutamine gamma-glutamyltransferase (Homo sapiens); test: Inhibition of wild type human TG2 at 15 uM in presence of 5 mM Ca2+
Procedure, shortened: (§3)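 GDH-coupled deamidation with wild-type or truncated (1-466) TG2 at 0.5 μM enzyme and 5 mM Ca2+. Activity normalized to each protein's own maximum.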

[15] = target: T1, Protein-glutamine gamma-glutamyltransferase (Homo sapiens); test: Inhibition of human TG2 truncated (1 to 466 amino acid residues) mutant at 15 uM in presence of 5 mM Ca2+; procedure, shortened: as §3
[16] = target: T1, Protein-glutamine gamma-glutamyltransferase (Homo sapiens); test: Inhibition of wild type human TG2 deamidation activity using Cbz-Gln-Gly as substrate preincubated for 30 mins followed by substrate addition by GDH-coupled assay in presence of 5 mM Ca2+; procedure, shortened: as §3
[17] = system: Protein-glutamine gamma-glutamyltransferase (Homo sapiens), P21980 [UNDEFINED MUTATION]; test: Inhibition of human TG2 E396Q/N398S/D400N mutant deamidation activity using Cbz-Gln-Gly as substrate preincubated for 30 mins followed by substrate addition by GDH-coupled assay in presence of 5 mM Ca2+
[18] = system: Protein-glutamine gamma-glutamyltransferase (Homo sapiens), P21980 [UNDEFINED MUTATION]; test: Inhibition of human TG2 E447Q/E451Q/E452Q/E454Q mutant deamidation activity using Cbz-Gln-Gly as substrate preincubated for 30 mins followed by substrate addition by GDH-coupled assay in presence of 5 mM Ca2+
[19] = system: Protein-glutamine gamma-glutamyltransferase (Homo sapiens), P21980 [UNDEFINED MUTATION]; test: Activation of recombinant human TG2 V224 mutant deamidation activity using Cbz-Gln-Gly as substrate at 25 uM preincubated for 30 mins followed by substrate addition by GDH-coupled assay in presence of 0.6 mM Ca2+

Activity [1]: Active
Activity [2]: inactive
Ki [3]: 47 µM
SMILES: O=C1Nc2cccc(Cl)c2/C1=C\C(=O)c1ccc(Cl)cc1

Ki [3]: 86 µM
SMILES: O=C1Nc2ccccc2/C1=C\C(=O)c1cccnc1

Ki [4]: 27 µM
Activity [5]: inactive
Activity [6]: inactive
SMILES: Nc1nc2c(ncn2[C@@H]2O[C@H](COP(=O)(O)OP(=O)(O)NP(=O)(O)O)[C@@H](O)[C@H]2O)c(=O)[nH]1 [PHOSPHOAMINOPHOSPHONIC ACID GUANYLATE ESTER]

Activity [1]: Active
Activity [2]: inactive
Ki [3]: 3.3 µM
Activity [7]: Active
Activity [8]: Active
Activity [9]: Active
Activity [10]: inactive
Activity [11]: inactive
inhibition [12]: Active
Activity [13]: Active
inhibition [14]: Active
inhibition [15]: Active
inhibition [16]: Active
inhibition [17]: Active
inhibition [18]: inactive
SMILES: COc1ccccc1C(=O)/C=C1/C(=O)Nc2cccc(Cl)c21

Ki [3]: 9.1 µM
Activity [19]: Active
SMILES: O=C(/C=C1/C(=O)N(c2ccccc2)c2cccc(Cl)c21)c1cccnc1
